From ChEMBL document CHEMBL1133066, “Design and synthesis of novel pyrrolobenzodiazepine (PBD) prodrugs for ADEPT and GDEPT” (Bioorg Med Chem Lett, 2000) come the findings set out here.

Experiment [1] deals with LS174T. Kind of experiment: Tested for the cytotoxicity in LS174T cells before activation by enzyme nitroreductase/NADH. Format: functional, cell-based. The note with it: Homo sapiens. An outline of the steps:
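LS174T adenocarcinoma cells were seeded at 2000 cells/well and treated with various prodrug concentrations for 1 h without enzyme. They were washed and incubated for 3 days. IC50 is the dose inhibiting growth by 50% relative to drug-free controls.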

The test system of experiment [2] is LS174T. Briefly: The compound was evaluated for Activation Factor. Format: functional, Homo sapiens.
The test system of experiment [3] is LS174T. Kind of experiment: Tested for the cytotoxicity in LS174T cells after activation by enzyme nitroreductase/NADH. It counts as functional, cell-based. The note with it: Homo sapiens. An outline of the steps: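 Human adenocarcinoma LS174T cells were seeded at 2000 cells/well and exposed to a range of prodrug concentrations together with nitroreductase and NADH cofactor for 1 h. Cells were washed and grown for 3 days. IC50 is the prodrug dose giving 50% growth inhibition versus drug-free controls.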

The subject of experiment [4] is LS174T. Kind of experiment: Parent […] tested for the cytotoxicity in LS174T cells. The note with it: Homo sapiens. It counts as functional, cell-based.
Experiment [5] deals with LS174T. Kind of experiment: Tested for the cytotoxicity in LS174T cells; 0.001-0.01. Format: functional, cell-based. The note with it: Homo sapiens.

pIC50: −log10 of the molar value. Where only a bound is given, the exact number is not on record here.

By pIC50 is commonly meant −log10 of the IC50, conventionally taken in molar units. For `C/C=C1/C[C@H]2[C@H](O)N(C(=O)OCc3ccc([N+](=O)[O-])cc3)c3cc(OCc4ccccc4)c(OC)cc3C(=O)N2C1`, the pIC50 was 4.06 in experiment [1], 5.19 in experiment [3] and 9.00 in experiment [4]. Also, the “Activation Factor” value in experiment [2] was determined as 13.5.
Consider `C/C=C1/C[C@H]2C=Nc3cc(OCc4ccccc4)c(OC)cc3C(=O)N2C1`, for which the pIC50 in experiment [5] is 8.00.
Consider `COc1cc2c(cc1OCCCOc1cc3c(cc1OC)C(=O)N1CCC[C@H]1[C@H](O)N3C(=O)OCc1ccc([N+](=O)[O-])cc1)N(C(=O)OCc1ccc([N+](=O)[O-])cc1)[C@@H](O)[C@@H]1CCCN1C2=O`, for which the pIC50 is 3.67 in experiment [1], 4.86 in experiment [3] and 9.30 in experiment [4]. The “Activation Factor” value in experiment [2] stood at 15.7.
Regarding `COc1cc2c(cc1OCc1ccccc1)N(C(=O)OCc1ccc([N+](=O)[O-])cc1)[C@@H](O)[C@@H]1CCCN1C2=O`, the pIC50 is below 3.30 in experiment [1], 5.30 in experiment [3] and 8.10 in experiment [4]. In addition, in experiment [2], the “Activation Factor” value is given as above 100.
